Source: ChEMBL document CHEMBL2203249, “Optimization of a small tropomyosin-related kinase B (TrkB) agonist 7,8-dihydroxyflavone active in mouse models of depression” (J Med Chem, 2012)
Activity calls are given as the source filed them. The calls are words filed in the database; no cut-off is given here.

Assays:
[1] = Drug recovery in human plasma at 5 uM; assay type: ADME, cell-free; details: read-out: Drug uptake
Procedure, shortened: (§1)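 Human plasma protein binding was tested at 5 μM, reporting fraction unbound, fraction bound and recovery. The assay was run by a contract lab.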

Mus musculus [2] = experiment: Agonist activity at TrkB receptor in C57BL/J6 mouse brain assessed as Akt phosphorylation at serine 473 in hippocampus at 2.5 mg/kg, po after 2 hrs by immunoblotting analysis; assay type: functional, organism-based; design: dose 2.5 mg/kg
Plasma = experiment: Fraction unbound in human plasma at 5 uM; assay type: ADME, cell-free; procedure, shortened: as §1
Mus musculus [3] = experiment: Antidepressant activity in C57BL/J6 mouse assessed as reduction of immobility at 2.5 mg/kg, po administered qd for 21 days recorded in last 4 mins by forced swim test; assay type: functional
Procedure, shortened: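 Male C57BL/6J mice, 2–3 months old, were gavaged daily for 21 days with drug (5 or 2.5 mg/kg) or saline and adapted to the test room for 2 days. With no preswim, each mouse was placed for 6 min in a 16-cm cylinder of 24 °C water, 14 cm deep. Immobility in the last 4 min was scored blind and compared by unpaired t-test (n=6 or 8).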

Mus musculus [4] = organism: Mus musculus; experiment: Agonist activity at TrkB receptor in C57BL/J6 mouse brain assessed as TrkB phosphorylation at tyrosine 706 in hippocampus at […] by immunoblotting analysis; assay type: functional, organism-based
[5] = molecular target: BDNF/NT-3 growth factors receptor (Rattus norvegicus) (UniProt Q63604); experiment: Agonist activity at TrkB receptor in rat primary neurons assessed as Akt phosphorylation at 500 nM after 15 mins by immunoblotting analysis; assay type: functional
BDNF/NT-3 growth factors receptor (Rattus norvegicus), sequence (Q63604 whole entry): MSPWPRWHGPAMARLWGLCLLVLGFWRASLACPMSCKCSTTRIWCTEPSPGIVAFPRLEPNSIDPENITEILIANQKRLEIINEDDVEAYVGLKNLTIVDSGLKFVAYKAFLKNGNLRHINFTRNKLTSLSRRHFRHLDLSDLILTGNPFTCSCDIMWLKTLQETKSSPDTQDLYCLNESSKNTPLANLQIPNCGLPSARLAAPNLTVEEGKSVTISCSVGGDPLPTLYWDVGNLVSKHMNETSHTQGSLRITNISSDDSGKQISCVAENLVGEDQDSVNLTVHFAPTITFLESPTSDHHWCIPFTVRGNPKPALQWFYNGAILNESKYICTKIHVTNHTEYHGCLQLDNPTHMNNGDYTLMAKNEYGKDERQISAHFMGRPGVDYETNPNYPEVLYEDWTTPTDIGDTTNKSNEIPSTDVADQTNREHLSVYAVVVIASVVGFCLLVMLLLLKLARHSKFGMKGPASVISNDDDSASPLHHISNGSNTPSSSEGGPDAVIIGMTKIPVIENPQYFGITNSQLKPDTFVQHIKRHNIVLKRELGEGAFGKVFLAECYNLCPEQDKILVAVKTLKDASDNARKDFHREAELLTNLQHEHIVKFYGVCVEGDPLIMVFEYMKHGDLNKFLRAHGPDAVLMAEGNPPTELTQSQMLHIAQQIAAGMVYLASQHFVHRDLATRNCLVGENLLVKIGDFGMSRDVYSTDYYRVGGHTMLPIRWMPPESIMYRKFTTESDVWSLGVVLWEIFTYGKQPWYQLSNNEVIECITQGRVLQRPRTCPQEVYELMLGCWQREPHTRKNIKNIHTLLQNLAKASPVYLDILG
Procedure, shortened: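 Primary cortical cultures from E17 rat embryos were exposed to 500 nM for 15 min. Lysates were immunoblotted for p-TrkB and p-Akt (20 μg per lane). Two replicate experiments.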

Mus musculus [6] = experiment: Agonist activity at TrkB receptor in C57BL/J6 mouse brain assessed as TrkB phosphorylation at tyrosine 816 in hippocampus at 2.5 mg/kg, po after 2 hrs by immunoblotting analysis; assay type: functional, organism-based; design: dose 2.5 mg/kg
Liver microsomes = experiment: Metabolic stability in human liver microsomes assessed as formation of reactive metabolites at 1 uM after 1 hr; assay type: ADME, Microsome
CYP2C19 = CYP2C19 (Homo sapiens, UniProt P33261); experiment: Inhibition of CYP2C19 at 3 uM; assay type: ADME
CYP2C19, sequence (P33261 whole entry): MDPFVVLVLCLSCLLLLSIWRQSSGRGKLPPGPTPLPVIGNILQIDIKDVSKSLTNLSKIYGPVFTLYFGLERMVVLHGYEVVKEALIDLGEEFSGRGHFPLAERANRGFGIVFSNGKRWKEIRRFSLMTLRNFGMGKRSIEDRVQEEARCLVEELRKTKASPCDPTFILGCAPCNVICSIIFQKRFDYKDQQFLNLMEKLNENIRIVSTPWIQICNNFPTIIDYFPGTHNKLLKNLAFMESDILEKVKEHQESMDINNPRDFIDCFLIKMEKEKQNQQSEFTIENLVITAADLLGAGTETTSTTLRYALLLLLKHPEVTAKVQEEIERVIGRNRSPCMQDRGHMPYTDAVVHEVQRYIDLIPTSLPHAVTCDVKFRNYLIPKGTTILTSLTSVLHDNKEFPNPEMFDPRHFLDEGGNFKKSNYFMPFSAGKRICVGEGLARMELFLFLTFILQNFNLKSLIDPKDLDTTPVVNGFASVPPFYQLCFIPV
Procedure, shortened: (§2)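 CYP inhibition was tested at 3 and 30 μM and reported as percent inhibition. The assay was run by a contract lab.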

[7] = Metabolic stability in human liver microsomes assessed as remaining parent compound at 1 uM after 1 hr in the presence of […]; assay type: ADME, Microsome; details: read-out: Stability
Procedure, shortened: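 Human liver microsomes were incubated with test compound at 1 μM for 1 h. Percent parent remaining was measured with cofactor and in a cofactor-free control. The work was done by a contract lab.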

Mus musculus [8] = experiment: Bioavailability in mouse at 10 mg/kg by HPLC analysis; assay type: ADME, organism-based; details: in vivo
Procedure, shortened: (§3)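 Mice of 20–30 g, 6–8 weeks old, dosed i.v. or orally. Blood was drawn at 3, 10, 30, 60, 120, 240, 360 and 480 min into lithium-heparin tubes, spun at 2500 × g for 15 min at 4°C within 1 h and stored at −20°C. Plasma was analysed by HPLC, 3 mice per time point. AUC was calculated by the linear/log trapezoidal method.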

[9] = AUC last in mouse at 3 mg/kg, iv by HPLC analysis; assay type: ADME, organism-based; design: time 0 - last, dose 3 mg/kg, route intravenous; details: plasma; procedure, shortened: as §3
CYP1A2 = molecular target: T1, CYP1A2 (Homo sapiens, UniProt P05177); experiment: Inhibition of CYP1A2 at 3 uM; assay type: ADME; procedure, shortened: as §2
T1 sequence (P05177 whole entry): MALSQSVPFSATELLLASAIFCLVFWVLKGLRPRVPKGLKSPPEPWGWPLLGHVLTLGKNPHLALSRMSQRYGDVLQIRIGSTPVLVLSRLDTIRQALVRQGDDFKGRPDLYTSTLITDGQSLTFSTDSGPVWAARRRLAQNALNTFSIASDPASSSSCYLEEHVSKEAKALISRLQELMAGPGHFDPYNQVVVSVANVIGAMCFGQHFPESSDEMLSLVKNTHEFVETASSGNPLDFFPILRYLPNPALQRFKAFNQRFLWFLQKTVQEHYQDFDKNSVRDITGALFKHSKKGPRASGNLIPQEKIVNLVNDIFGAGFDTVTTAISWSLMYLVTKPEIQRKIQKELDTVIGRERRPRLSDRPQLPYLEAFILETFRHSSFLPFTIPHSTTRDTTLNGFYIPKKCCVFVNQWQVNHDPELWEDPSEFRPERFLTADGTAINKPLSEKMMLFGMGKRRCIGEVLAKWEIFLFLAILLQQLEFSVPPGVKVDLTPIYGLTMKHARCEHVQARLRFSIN

[10] = AUC (infinity) in mouse at 3 mg/kg, iv by HPLC analysis; assay type: ADME, organism-based; design: time infinity, dose 3 mg/kg, route intravenous; details: plasma; procedure, shortened: as §3
[11] = Cmax in mouse at 10 mg/kg, po by HPLC analysis; assay type: ADME, organism-based; design: dose 10 mg/kg, route oral; details: in vivo; procedure, shortened: as §3
[12] = AUC last in mouse at 10 mg/kg, po by HPLC analysis; assay type: ADME, organism-based; design: time 0 - last, dose 10 mg/kg, route oral; details: plasma; procedure, shortened: as §3
[13] = Volume of distribution at steady state in mouse at 3 mg/kg, iv by HPLC analysis; assay type: ADME, organism-based; design: dose 3 mg/kg, route intravenous; details: in vivo, read-out: Vdss
Procedure, shortened: (§4)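 Mice (20–30 g, 6–8 weeks old) were dosed i.v. or orally. Blood was drawn into lithium-heparin tubes at 3, 10, 30, 60, 120, 240, 360 and 480 min, with 3 mice per time point. Plasma was separated at 2500 × g for 15 min at 4°C within 1 h and stored at −20°C. Samples were analysed by HPLC, and AUC was calculated by the linear/log trapezoidal method.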

[14] = Elimination half life in mouse at 3 mg/kg, iv by HPLC analysis; assay type: ADME, organism-based; design: dose 3 mg/kg, route intravenous; details: in vivo, read-out: beta t1/2; procedure, shortened: as §3
[15] = Tmax in mouse at 10 mg/kg, po by HPLC analysis; assay type: ADME, organism-based; design: dose 10 mg/kg, route oral; details: in vivo; procedure, shortened: as §4
[16] = Elimination half life in mouse at 10 mg/kg, po by HPLC analysis; assay type: ADME, organism-based; design: dose 10 mg/kg, route oral; details: in vivo, read-out: beta t1/2; procedure, shortened: as §3
[17] = AUC (infinity) in mouse at 10 mg/kg, po by HPLC analysis; assay type: ADME, organism-based; design: time infinity, dose 10 mg/kg, route oral; details: plasma; procedure, shortened: as §3
[18] = Volume of distribution in mouse at 3 mg/kg, iv by HPLC analysis; assay type: ADME, organism-based; design: dose 3 mg/kg, route intravenous; details: in vivo, read-out: Vz; procedure, shortened: as §4
[19] = molecular target: Voltage-gated inwardly rectifying potassium channel KCNH2 (Homo sapiens, UniProt Q12809); experiment: Inhibition of human ERG
Voltage-gated inwardly rectifying potassium channel KCNH2, sequence (Q12809 whole entry): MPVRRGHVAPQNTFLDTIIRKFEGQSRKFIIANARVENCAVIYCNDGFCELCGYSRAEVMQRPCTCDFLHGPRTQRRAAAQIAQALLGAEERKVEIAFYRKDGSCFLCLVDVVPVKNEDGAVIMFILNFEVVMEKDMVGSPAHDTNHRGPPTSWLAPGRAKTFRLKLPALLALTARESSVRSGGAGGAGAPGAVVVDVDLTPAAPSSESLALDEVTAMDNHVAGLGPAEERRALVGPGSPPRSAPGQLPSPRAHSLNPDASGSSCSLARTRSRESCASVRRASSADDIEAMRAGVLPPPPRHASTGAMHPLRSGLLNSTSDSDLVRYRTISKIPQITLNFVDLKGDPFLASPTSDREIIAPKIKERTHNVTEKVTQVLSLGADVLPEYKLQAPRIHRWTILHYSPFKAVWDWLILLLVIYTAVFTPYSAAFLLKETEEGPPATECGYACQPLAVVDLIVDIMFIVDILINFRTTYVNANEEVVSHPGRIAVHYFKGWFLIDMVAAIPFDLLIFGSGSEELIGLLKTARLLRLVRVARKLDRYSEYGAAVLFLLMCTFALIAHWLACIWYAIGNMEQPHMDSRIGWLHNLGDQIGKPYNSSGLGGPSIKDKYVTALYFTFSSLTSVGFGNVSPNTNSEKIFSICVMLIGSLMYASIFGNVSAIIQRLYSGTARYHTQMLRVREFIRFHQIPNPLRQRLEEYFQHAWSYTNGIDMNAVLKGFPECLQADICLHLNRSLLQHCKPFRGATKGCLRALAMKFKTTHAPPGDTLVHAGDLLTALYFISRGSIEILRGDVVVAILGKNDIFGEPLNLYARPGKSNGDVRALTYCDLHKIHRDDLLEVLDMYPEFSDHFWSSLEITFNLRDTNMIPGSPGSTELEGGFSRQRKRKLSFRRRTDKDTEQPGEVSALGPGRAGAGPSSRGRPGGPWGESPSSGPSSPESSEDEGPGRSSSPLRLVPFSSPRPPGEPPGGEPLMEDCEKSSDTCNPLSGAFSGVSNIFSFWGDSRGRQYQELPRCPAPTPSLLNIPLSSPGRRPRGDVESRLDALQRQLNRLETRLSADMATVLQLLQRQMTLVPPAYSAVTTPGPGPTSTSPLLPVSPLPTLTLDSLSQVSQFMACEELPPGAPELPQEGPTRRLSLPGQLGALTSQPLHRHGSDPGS

[20] = Total body clearance in mouse at 3 mg/kg, iv by HPLC analysis; assay type: ADME, organism-based; design: dose 3 mg/kg, route intravenous; details: in vivo; procedure, shortened: as §4

SMILES	remaining at 5 µM [1] [%]	Activity (Mus musculus [2])	Fu (Plasma) [%]	Activity (Mus musculus [3])	Activity (Mus musculus [4])	Activity [5]	Activity (Mus musculus [6])	Stability (Liver microsomes)	inhibition at 3 µM (CYP2C19) [%]	remaining at 1 h, 1 µM [7] [%]	also measured
O=c1cc(-c2ccc(N3CCCC3)cc2)oc2c1ccc1cc[nH]c12	97	Active	0.07	inactive	Active	Active	Active	Unstable	16.2	1.2	
Cc1nc2ccc3c(=O)cc(-c4ccc(N5CCCC5)cc4)oc3c2[nH]1	86.3	Active	0.03	45%	Active	Active	Active	Stable	11.1	25.4	F (Mus musculus [8]): 2%; AUC(0-t) [9]: 312 ng·h/mL; inhibition at 3 µM (CYP1A2): 27.3%; AUC(0-inf) [10]: 320 ng·h/mL; Cmax [11]: 7 ng/mL; AUC(0-t) [12]: 19.1 ng·h/mL; Vd [13]: 10 L/kg; half-life [14]: 1.72 h; Tmax [15]: 2 h; half-life [16]: 0.967 h; AUC(0-inf) [17]: 21.6 ng·h/mL; Vd [18]: 23.1 L/kg; inhibition (INH) [19]: Not Active; clearance [20]: 156 mL/min/kg
